A short description of series [1]: Binding affinity to alpha bungarotoxin insensitive neuronal nicotinic receptor at 100 nM.
In series [2] the target is T1, Muscarinic acetylcholine receptor M2 (Homo sapiens) (UniProt P08172).
T1 sequence (whole entry): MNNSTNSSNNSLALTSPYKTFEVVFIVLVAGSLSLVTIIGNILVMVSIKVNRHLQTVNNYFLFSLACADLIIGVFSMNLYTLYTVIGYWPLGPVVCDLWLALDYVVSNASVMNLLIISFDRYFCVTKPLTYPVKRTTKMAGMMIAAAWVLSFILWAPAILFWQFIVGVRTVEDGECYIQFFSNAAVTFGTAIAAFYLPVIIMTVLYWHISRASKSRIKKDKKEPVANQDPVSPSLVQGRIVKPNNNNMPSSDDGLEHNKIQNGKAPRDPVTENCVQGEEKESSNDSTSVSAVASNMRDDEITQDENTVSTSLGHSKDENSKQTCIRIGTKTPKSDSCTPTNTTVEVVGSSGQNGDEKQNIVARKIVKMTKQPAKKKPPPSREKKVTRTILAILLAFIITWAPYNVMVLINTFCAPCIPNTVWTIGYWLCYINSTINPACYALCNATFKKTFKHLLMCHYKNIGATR
In words: Binding affinity to muscarinic M2 receptor at 100 nM.

The target in series [3] is Sodium-dependent noradrenaline transporter (Homo sapiens) (UniProt P23975). The experiment in a line: Binding affinity to norepinephrine transporter at 100 nM.
Sequence of Sodium-dependent noradrenaline transporter (Homo sapiens) (P23975 whole entry): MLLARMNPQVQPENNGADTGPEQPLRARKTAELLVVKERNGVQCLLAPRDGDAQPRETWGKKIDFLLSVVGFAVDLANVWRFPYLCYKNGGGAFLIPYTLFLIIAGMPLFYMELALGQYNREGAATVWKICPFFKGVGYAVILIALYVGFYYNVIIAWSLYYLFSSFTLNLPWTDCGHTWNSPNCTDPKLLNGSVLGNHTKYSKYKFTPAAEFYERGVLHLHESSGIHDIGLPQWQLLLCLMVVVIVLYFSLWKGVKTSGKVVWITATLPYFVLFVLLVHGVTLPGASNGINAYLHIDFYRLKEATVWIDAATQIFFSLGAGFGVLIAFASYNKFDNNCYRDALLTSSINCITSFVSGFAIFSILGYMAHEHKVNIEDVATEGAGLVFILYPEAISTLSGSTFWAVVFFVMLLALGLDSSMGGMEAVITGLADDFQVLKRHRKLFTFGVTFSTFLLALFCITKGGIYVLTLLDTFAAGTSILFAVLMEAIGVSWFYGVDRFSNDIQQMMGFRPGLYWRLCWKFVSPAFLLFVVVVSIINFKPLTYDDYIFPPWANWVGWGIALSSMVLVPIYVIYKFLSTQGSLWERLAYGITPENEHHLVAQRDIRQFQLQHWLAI
Series [4] can be described thus: Binding affinity to alpha-2 adrenergic receptor at 100 nM.
Series [5] can be described thus: Binding affinity to sodium channel site 2 at 100 nM.
A short description of series [6]: Binding affinity to acetylcholine esterase at 100 nM.
Series [7] can be described thus: Displacement of [3H]di-o-tolylguanidine from Sigma2 receptor in rat liver homogenate. It counts as tissue-based. The gist of the method:
(§1)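 Competition binding of unlabeled ligand in rat brain or rat liver homogenates. S2R binding run in the presence of 300 nM 1 to mask S1R sites. Liver assays run on a 96-well platform.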

Series [8] addresses T2, Sigma non-opioid intracellular receptor 1 (Rattus norvegicus, UniProt Q9R0C9). In words: Displacement of [3H](+)-pentazocine from Sigma1 receptor in rat liver homogenate. Type of series: tissue-based. (In general: Loss of bound radioactivity is the signal in a displacement assay; it reports binding, not function.)
In series [9] the target is Histamine H2 receptor (Homo sapiens) (UniProt P25021). In words: Binding affinity to histamine H2 receptor at 100 nM.
Sequence of Histamine H2 receptor (Homo sapiens) (P25021 whole entry): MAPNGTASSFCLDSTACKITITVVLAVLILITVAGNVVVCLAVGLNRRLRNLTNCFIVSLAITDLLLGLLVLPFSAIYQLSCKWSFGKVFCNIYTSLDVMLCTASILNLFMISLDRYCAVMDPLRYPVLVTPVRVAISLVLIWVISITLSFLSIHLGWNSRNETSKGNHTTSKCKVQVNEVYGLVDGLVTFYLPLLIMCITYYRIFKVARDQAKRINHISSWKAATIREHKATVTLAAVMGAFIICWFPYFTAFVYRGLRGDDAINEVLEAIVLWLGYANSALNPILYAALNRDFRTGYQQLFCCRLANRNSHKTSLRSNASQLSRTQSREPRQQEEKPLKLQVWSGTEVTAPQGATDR
The target of series [10] is Sigma non-opioid intracellular receptor 1 (Homo sapiens) (UniProt Q99720). The experiment in a line: Binding affinity to Sigma1 receptor overexpressed in CHO cells after 120 mins by gamma counting relative to control. Type of series: cell-based. The following applies: tested as the 18F-labelled form. The gist of the method: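 CHO cells grown in Ham's F-12, 2 × 10^5 per well, transfected 24 h later with 0.8 μg empty pcDNA (control) or S1R (OPRS1) cDNA; medium refreshed at 12 h. At 24 h post-transfection, 2 μCi [18F] tracer per well; triplicates; 30 and 120 min uptake, two cold PBS washes, 1 N NaOH lysis, γ counting, normalized to Bradford protein.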
Sequence of Sigma non-opioid intracellular receptor 1 (Homo sapiens) (Q99720 whole entry): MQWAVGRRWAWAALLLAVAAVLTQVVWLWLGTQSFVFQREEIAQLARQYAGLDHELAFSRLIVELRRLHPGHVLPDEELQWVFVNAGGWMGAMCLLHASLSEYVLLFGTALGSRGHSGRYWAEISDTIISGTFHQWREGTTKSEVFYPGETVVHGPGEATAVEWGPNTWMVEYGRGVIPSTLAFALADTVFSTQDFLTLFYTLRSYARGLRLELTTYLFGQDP

Series [11] can be described thus: Binding affinity to calcium channel L type at 100 nM.
The nature of series [12]: Binding affinity to peripheral muscarinic receptor at 100 nM.
The target of series [13] is Sigma non-opioid intracellular receptor 1 (Homo sapiens) (UniProt Q99720). The experiment in a line: Binding affinity to Sigma1 receptor overexpressed in CHO cells after 30 to 120 mins by gamma counting. Type of series: cell-based. The following applies: tested as the 18F-labelled form. The gist of the method: (§2)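 CHO cells grown in Ham's F-12, seeded 2 × 10^5 per well, transfected 24 h later with 0.8 μg empty pcDNA (control) or 0.8 μg S1R (OPRS1) DNA; medium refreshed at 12 h. At 24 h post-transfection, exposed to [18F] tracer (2 μCi/well) for 30 and 120 min, triplicate wells. Washed twice with cold PBS, lysed in 1 N NaOH, gamma counted; normalized to Bradford protein.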

Series [14] deals with CHO. In words: Cellular uptake in CHO cells after 30 to 120 mins by liquid scintillation counting. It counts as ADME, cell-based, Cricetulus griseus. As to conditions: chinese hamster. The gist of the method: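 Uptake in CHO cells in Ham's F-12, empty-pcDNA or S1R-transfected (0.8 μg DNA, 2 × 10^5 cells/well). [18F]13 at 2 μCi per well or [3H]1, 30 and 120 min, triplicate. Cells washed with cold PBS and lysed in 1 N NaOH. Counted by gamma counter (18F) or liquid scintillation (3H), normalized to Bradford protein.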

A further series concerns Hippocampus. The experiment in a line: Biodistribution in mouse hippocampus at 200 uCi after 60 mins by autoradiography. It counts as ADME, organism-based. The following applies: in vivo, 1 h. The essentials:
(§3)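 Mice injected iv with 200-250 μCi tracer; brains taken 60 min later after saline perfusion, snap frozen and cut as 12 μm sagittal sections. Sections air-dried 10 min, exposed to 18F-sensitive phosphor screens 12 h at 4 °C, then imaged; anatomy confirmed by Nissl staining. Blocking arm given BD1047 (1 mg/kg) 10 min before tracer.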

Series [15] relates to Brain. In words: Drug uptake in Balb C mouse brain at 630-690 uCi, iv after 30 mins by HPLC analysis. Type of series: ADME, organism-based. As to conditions: in vivo, 0.5 h. The essentials:
(§4)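 Balb C mice (n=2 per time point) received 630-690 μCi tracer iv; brain and liver collected at 30 and 60 min. Tissue homogenized in 500 μL ice-cold acetonitrile, centrifuged 9,400 g for 4 min. Supernatants run on reversed-phase radio-HPLC; percent intact parent = parent peak area/total peak area × 100, decay corrected to dosing. Extraction efficiency checked by gamma counting.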

Another series concerns Cerebellum. The experiment in a line: Biodistribution in mouse cerebellum at 200 uCi after 60 mins by autoradiography. It counts as ADME, organism-based. As to conditions: in vivo, 1 h. The gist of the method:
as §3

For series [16], the species on record is Mus musculus. In words: Biodistribution in mouse brain facial nucleus at 200 uCi after 60 mins by autoradiography. Type of series: ADME, organism-based. The following applies: in vivo, 1 h. The essentials:
as §3

The test system of series [17] is Brain. In words: Drug uptake in Balb C mouse brain at 630-690 uCi, iv after 60 mins by HPLC analysis. Type of series: ADME, organism-based. The following applies: in vivo, 1 h. The essentials: as §4
Series [18] deals with Brain. The experiment in a line: Biodistribution in mouse brain at 95-125 uCi, iv by PET imaging. Type of series: ADME, organism-based. The following applies: in vivo. The gist of the method: (§5)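 Normal Balb C mice (20-30 g) under isoflurane (3% induction, 1-3% maintenance). […] Dynamic list-mode microPET acquisition started just before injection and ran 60 min; images reconstructed by 2D OSEM, whole-brain time-activity curves.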

In series [19] the test system is Brain. In words: Biodistribution in mouse brain assessed as reduction in compound uptake at 95-125 uCi, iv administered 10 mins post FTC-146 treatment measured after 60 mins by PET imaging. It counts as ADME, organism-based. As to conditions: in vivo, 1 h. The essentials: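 Normal Balb C mice (20-30 g) under isoflurane (3% induction, 1-3% maintenance). […] Dynamic microPET list-mode acquisition for 60 min, OSEM reconstruction. Whole-brain uptake from time-activity curves, reduction read at 60 min.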

The test system of series [20] is Brain. The experiment in a line: Biodistribution in mouse brain assessed as reduction in compound uptake at 95-125 uCi, iv administered 10 mins post BD1047 treatment measured after 60 mins by PET imaging. The following applies: in vivo, 1 h. Type of series: ADME, organism-based. The essentials: as §5
The species named for series [21] is Mus musculus. In words: Biodistribution in mouse midbrain at 200 uCi after 60 mins by autoradiography. It counts as ADME, organism-based. The following applies: in vivo, 1 h. The essentials: as §3
For series [22], the system named is Liver. The experiment in a line: Drug uptake in Balb C mouse liver at 630-690 uCi, iv after 60 mins by HPLC analysis. It counts as ADME, organism-based. The following applies: in vivo, 1 h. The essentials:
as §4

The test system of series [23] is Brain. In words: Biodistribution in mouse brain assessed as reduction in compound uptake at 95-125 uCi, iv administered 10 mins post haloperidol treatment measured after 60 mins by PET imaging. The following applies: in vivo, 1 h. Type of series: ADME, organism-based. The essentials:
as §5

A further series has as its system Cortex. In words: Biodistribution in mouse cortex at 200 uCi after 60 mins by autoradiography. As to conditions: in vivo, 1 h. It counts as ADME, organism-based. The gist of the method: as §3
For series [24], the system named is CHO. In words: Cellular uptake in CHO cells after 30 to 120 mins by gamma counting. As to conditions: chinese hamster. Type of series: ADME, cell-based, Cricetulus griseus. The essentials: as §2
The species entered for series [25] is Mus musculus. The experiment in a line: Biodistribution in mouse corpus callosum at 200 uCi after 60 mins by autoradiography. Type of series: ADME, organism-based. As to conditions: in vivo, 1 h. The essentials:
as §3

For series [26], the system named is Brain. The experiment in a line: Biodistribution in mouse brain at 200 uCi administered 10 mins post BD1047 treatment measured after 60 mins by autoradiography. Type of series: ADME, organism-based. The following applies: in vivo, 1 h. The essentials: as §3
Series [27] has as its system Liver. The experiment in a line: Drug uptake in Balb C mouse liver at 630-690 uCi, iv after 30 mins by HPLC analysis. As to conditions: in vivo, 0.5 h. It counts as ADME, organism-based. The gist of the method:
as §4

Series [28] is described as follows: Displacement of [3H]di-o-tolylguanidine from Sigma2 receptor in rat brain homogenate. It counts as tissue-based. The essentials: as §1
The target in series [29] is T2, Sigma non-opioid intracellular receptor 1. In words: Displacement of [3H](+)-pentazocine from Sigma1 receptor in rat brain homogenate. Type of series: tissue-based.

Calls of active or inactive are those of the source. No cut-off for these calls is given here. Some results are limits rather than exact numbers.

Consider four molecules from ChEMBL document CHEMBL2177078, “New positron emission tomography (PET) radioligand for imaging σ-1 receptors in living subjects” (J Med Chem, 2012).

T2 sequence (Q9R0C9 whole entry): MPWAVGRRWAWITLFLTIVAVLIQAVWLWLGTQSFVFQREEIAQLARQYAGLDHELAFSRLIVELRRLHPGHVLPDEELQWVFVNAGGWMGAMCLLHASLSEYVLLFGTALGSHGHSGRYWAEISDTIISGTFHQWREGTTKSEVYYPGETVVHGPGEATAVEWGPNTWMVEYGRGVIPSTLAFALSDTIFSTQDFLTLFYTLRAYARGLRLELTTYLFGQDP

For orientation: Ki means a measure of affinity in units of concentration, obtained from inhibition or displacement. Lower therefore signals tighter binding. Take `O=c1sc2cc(CCCF)ccc2n1CCN1CCCCCC1`: the Activity in series [1], in [2], in [3], in series [4], in [5] and in [6] was less than 50% in each case. For the same molecule, the Activity in series [9], in [11] and in series [12] was less than 50% in each case. The inhibition constant Ki in series [7] came out at 0.467 µM; in series [8], 0.00096 µM. This molecule displayed a fold change (FC) in series [10] of 4. For the same molecule, the outcome in series [13] was Active.

For `[3H]c1cc2c(c([3H])c1O)[C@@]1(C)CCN(CC=C(C)C)[C@@H](C2)[C@H]1C`, in the series with CHO [14], the Drug uptake result is recorded as “Active”.

Consider `O=c1sc2cc(CCC[18F])ccc2n1CCN1CCCCCC1`, for which the Drug uptake result in the series on Hippocampus is reported as “Active”; with Brain [15] it was 100%; in the series with Cerebellum, “Active”; in the series listed under Mus musculus [16], “Active”; in the series on Brain [17], 100%; in the series on Brain [18], “Active”. The Drug uptake is 82% in the series with Brain [19]; 81% in the series on Brain [20]; “Active” in the series filed under Mus musculus [21]; 27% in the series on Liver [22]; 80% in the series on Brain [23]; “Active” in the series on Cortex. The Drug uptake result is recorded as “Active” in the series on CHO [24], “Not Active” in the series listed under Mus musculus [25], “Not Active” in the series with Brain [26] and 34% in the series on Liver [27].

As for `CCCc1ccc2c(c1)sc(=O)n2CCN1CCCCCC1`, the Ki in series [28] amounted to 0.627 µM; in [29], 0.0017 µM; in [7], 0.247 µM.
